In ChEMBL document CHEMBL1177716, “Kinesin spindle protein (KSP) inhibitors with 2,3-fused indole scaffolds” (J Med Chem, 2010) one finds inhibition and Activity data, which are given here for 3 molecules.

Assay [1] addresses T1, Chromosome-associated kinesin KIF4A (Homo sapiens) (UniProt O95239).
T1 sequence (whole entry): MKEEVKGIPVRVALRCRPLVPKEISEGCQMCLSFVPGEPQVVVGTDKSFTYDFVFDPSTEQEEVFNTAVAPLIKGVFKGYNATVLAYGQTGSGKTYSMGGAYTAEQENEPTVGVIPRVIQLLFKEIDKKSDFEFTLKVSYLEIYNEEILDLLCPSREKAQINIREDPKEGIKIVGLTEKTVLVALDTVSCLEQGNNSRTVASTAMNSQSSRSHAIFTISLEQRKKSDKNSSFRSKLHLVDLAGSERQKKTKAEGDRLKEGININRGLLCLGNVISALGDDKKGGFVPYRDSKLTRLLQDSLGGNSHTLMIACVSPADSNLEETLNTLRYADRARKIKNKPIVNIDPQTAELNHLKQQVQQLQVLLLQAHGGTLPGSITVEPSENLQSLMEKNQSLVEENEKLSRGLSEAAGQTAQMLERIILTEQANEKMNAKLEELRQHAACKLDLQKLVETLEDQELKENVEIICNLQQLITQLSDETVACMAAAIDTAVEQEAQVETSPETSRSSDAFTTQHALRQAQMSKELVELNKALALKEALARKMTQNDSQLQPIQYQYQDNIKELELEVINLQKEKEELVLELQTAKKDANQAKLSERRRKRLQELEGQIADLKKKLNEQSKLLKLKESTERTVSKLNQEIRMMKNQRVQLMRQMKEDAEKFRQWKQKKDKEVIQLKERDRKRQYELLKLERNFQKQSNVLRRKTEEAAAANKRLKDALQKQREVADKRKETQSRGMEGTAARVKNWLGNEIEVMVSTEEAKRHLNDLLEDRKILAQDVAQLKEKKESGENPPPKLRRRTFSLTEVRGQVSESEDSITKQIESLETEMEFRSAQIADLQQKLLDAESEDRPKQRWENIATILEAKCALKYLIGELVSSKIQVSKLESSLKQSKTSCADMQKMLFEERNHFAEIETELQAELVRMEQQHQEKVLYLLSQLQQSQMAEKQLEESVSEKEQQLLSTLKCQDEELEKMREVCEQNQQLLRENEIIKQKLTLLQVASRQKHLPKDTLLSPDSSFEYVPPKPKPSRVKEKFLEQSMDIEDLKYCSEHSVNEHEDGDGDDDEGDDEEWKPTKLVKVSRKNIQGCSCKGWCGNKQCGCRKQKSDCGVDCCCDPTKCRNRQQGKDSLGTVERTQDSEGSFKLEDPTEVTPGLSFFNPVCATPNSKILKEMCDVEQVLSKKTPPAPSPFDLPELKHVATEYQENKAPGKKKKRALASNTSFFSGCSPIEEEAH
Briefly: Inhibition of KIF-4 ATPase activity at 20 uM.

Another assay has as its system Nucleic Acid. The assay is described as follows: Induction of supercoiled DNA relaxation after 20 mins by agarose gel electrophoresis analysis. The class given is nucleic-acid assay.
The next assay concerns HeLa. The assay is described as follows: Cell cycle arrest in human HeLa cells assessed as accumulation at M phase at 36 uM after 20 hrs by DAPI staining relative to taxol. The format is functional. The settings on record: in the assay text read “at 32 uM” for “at 36 uM”. The essentials: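 HeLa cells were exposed to compound for 20 h and scored for M-phase arrest. Mitotic index was expressed as a percentage of the induction given by 0.1 μM taxol.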

Activity calls are given as the source filed them. No cut-off for these calls is given here.

`FC(F)(F)c1ccc2c(c1)[nH]c1ccccc12`: in assay [1], the inhibition result is “inactive”. In addition, in the assay with Nucleic Acid, the outcome was inactive.
Take `FC(F)(F)c1ccc2[nH]c3ccccc3c2c1`: in assay [1], the inhibition result is “inactive”. Further, the result with Nucleic Acid was inactive. In addition, the Activity with HeLa was determined as 57%.
In the case of `CC(C)(C)c1ccc2c(c1)[nH]c1ccccc12`, in assay [1], the inhibition entry is “inactive”. The result with Nucleic Acid was inactive. Moreover, the Activity with HeLa was found to be 37%.
